Measured values collected from several papers.
Lines come from different studies, so protocols differ.
Cell line: MDA-MB-435
Effect on: cell growth or viability

| Structure (SMILES) | technique | tested at | time | endpoint | value |
| --- | --- | --- | --- | --- | --- |
| O=C1NCCc2[nH]c(-c3ccncc3)cc21 |  |  |  | IC50 | > 10000 nM |
| COc1ccc(-c2ccc(-c3ccc(C(=N)N)nc3)s2)cc1Cl | SRB |  |  | GI50 | 1730 nM |
| CCOC(=O)c1[nH]c(Br)c(-c2ccc(Cl)c(Cl)c2)c1Br | SRB |  |  | IC50 | 806 nM |
| COc1ccc(C(=O)/C=C/c2ccc3ccccc3c2)cc1S(N)(=O)=O | SRB | 10 µM |  | inhibition | 98% |
| CCOC(=O)c1[nH]c(Br)c(-c2ccc(OC)cc2)c1Br | SRB |  |  | IC50 | 843 nM |
| COc1cc(-c2ccc(-c3ccc(C(=N)N)nc3)s2)cc(OC)c1OC | SRB |  |  | GI50 | 1620 nM |
| COc1ccc(C(=O)/C=C/c2cccc(Cl)c2)cc1S(N)(=O)=O | SRB | 10 µM |  | inhibition | 86% |
| COc1ccc(N(C)c2nc(C)nc3c2C[C@@H](C)C3)cc1 (racemic) | SRB |  |  | IC50 | 17 nM |
| COc1cccc(Oc2ccccc2NC(=O)CNC(=O)c2cccc3ccccc23)c1 | SRB |  | 48 h | GI50 | 70.8 nM |
| COc1ccc(C(=O)/C=C/c2cccnc2)cc1S(N)(=O)=O | SRB | 10 µM |  | inhibition | 26% |
| CCOC(=O)c1[nH]c(Br)c(-c2ccc(OC(F)(F)F)cc2)c1Br | SRB |  |  | IC50 | 1700 nM |
| COc1ccc(C(=O)/C=C/c2ccc(Cl)c(Cl)c2)cc1S(N)(=O)=O | SRB |  | 48 h | GI50 | 2400 nM |
| CCOC(=O)c1[nH]c(Br)c(-c2ccc3c(c2)OCO3)c1Br | SRB |  |  | IC50 | 1800 nM |
| COc1cc(Nc2nccc(-c3cnn4nc(OC)ccc34)n2)cc(C(F)(F)F)c1 | ATP luminescence |  |  | IC50 | 130 nM |
